ChEMBL document CHEMBL1138286, “Synthesis and biological evaluation of N-(aryl)-2-thiophen-2-ylacetamides series as a new class of antitubercular agents” (2007)
≈ marks a conversion by molar mass, not a printed value. Calls of active or inactive are those of the source. The rule behind the calls is not given here.

Columns and labels:
Format in all cases: functional
[1] = test system: Mycobacterium tuberculosis; assay: Antibacterial activity against Mycobacterium tuberculosis ATTC 27294 after 5 days by MABA assay; settings: for MIC: 120 h
Outline: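 Microplate Alamar blue assay in Middlebrook 7H9 broth. Compounds serially diluted on the plate to final concentrations of […]. Plates sealed and incubated at 37 °C for 5 days. A 1:1 mix of Alamar blue and 10% Tween 80 was then added and plates incubated 24 h. Blue scored as no growth, pink as growth. MIC is the lowest concentration preventing the blue-to-pink change.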

J774 [2] = assay: Cytotoxicity against murine J774 cells assessed as cell viability at 100 ug/mL after 18 hrs by MTT assay; settings: Mus musculus, J774, 18 h; read-out: Activity
Outline: (§1)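 J774 macrophages plated at 2.5 × 10⁶ cells/mL and held 1 h at 37 °C under 5% CO₂. Non-adherent cells were washed off with RPMI 1640. Adherent cells were exposed in triplicate to compound at 0.1, 1.0, 10.0 or 100 µg/mL, with medium alone as live control and 3% Tween 20 as dead control. After 18 h, MTT was added for 4 h, formazan was dissolved in DMSO, and A540 was read.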

J774 [3] = assay: Cytotoxicity against murine J774 cells assessed as cell viability at 10 ug/mL after 18 hrs by MTT assay; settings: Mus musculus, J774, 18 h; read-out: Activity; outline: as §1
J774 [4] = assay: Cytotoxicity against murine J774 cells assessed as cell viability at 1 ug/mL after 18 hrs by MTT assay; settings: Mus musculus, J774, 18 h; read-out: Activity; outline: as §1
J774 [5] = assay: Cytotoxicity against murine J774 cells assessed as cell viability at 0.1 ug/mL after 18 hrs by MTT assay; settings: Mus musculus, J774, 18 h; read-out: Activity; outline: as §1

SMILES: O=C(Cc1cccs1)Nc1ccc(F)cc1Cl
- Activity [1]: inactive

SMILES: O=C(Cc1cccs1)Nc1cccc([N+](=O)[O-])c1
- Activity [1]: inactive

SMILES: Cc1cccc(C)c1NC(=O)Cc1cccs1
- Activity [1]: inactive

SMILES: O=C(Cc1cccs1)Nc1ccc(Cl)cc1
- MIC [1]: 100 µg/mL (≈ 397 µM)

SMILES: CO[C@H]1/C=C/O[C@@]2(C)Oc3c(C)c(O)c4c(O)c(c(/C=N/N5CCN(C)CC5)c(O)c4c3C2=O)NC(=O)/C(C)=C\C=C\[C@H](C)[C@H](O)[C@@H](C)[C@@H](O)[C@@H](C)[C@H](OC(C)=O)[C@@H]1C [RIFAMPIN]
- MIC [1]: 1 µg/mL (≈ 1.22 µM)

SMILES: O=C(Cc1cccs1)Nc1cccc(Cl)c1
- MIC [1]: 50 µg/mL (≈ 199 µM)
- viability at 100 µg/mL (J774 [2]): 100%
- viability at 10 µg/mL (J774 [3]): 100%
- viability at 1 µg/mL (J774 [4]): 100%
- viability at 0.1 µg/mL (J774 [5]): 100%

SMILES: O=C(Cc1cccs1)Nc1ccccc1[N+](=O)[O-]
- Activity [1]: inactive

SMILES: O=C(Cc1cccs1)Nc1ccc([N+](=O)[O-])cc1
- MIC [1]: 50 µg/mL (≈ 191 µM)
- viability at 100 µg/mL (J774 [2]): 85%
- viability at 10 µg/mL (J774 [3]): 100%
- viability at 1 µg/mL (J774 [4]): 100%
- viability at 0.1 µg/mL (J774 [5]): 100%

SMILES: O=C(Cc1cccs1)Nc1ccccc1
- MIC [1]: 25 µg/mL (≈ 115 µM)
- viability at 100 µg/mL (J774 [2]): 100%
- viability at 10 µg/mL (J774 [3]): 100%
- viability at 1 µg/mL (J774 [4]): 100%
- viability at 0.1 µg/mL (J774 [5]): 100%

SMILES: O=C(Cc1cccs1)Nc1ccc(F)cc1
- MIC [1]: 100 µg/mL (≈ 425 µM)

SMILES: COc1ccc(NC(=O)Cc2cccs2)cc1
- Activity [1]: inactive

SMILES: COc1ccccc1NC(=O)Cc1cccs1
- Activity [1]: inactive

SMILES: Cc1ccccc1NC(=O)Cc1cccs1
- MIC [1]: 100 µg/mL (≈ 432 µM)

SMILES: COc1cccc(NC(=O)Cc2cccs2)c1
- MIC [1]: 50 µg/mL (≈ 202 µM)
- viability at 100 µg/mL (J774 [2]): 100%
- viability at 10 µg/mL (J774 [3]): 100%
- viability at 1 µg/mL (J774 [4]): 100%
- viability at 0.1 µg/mL (J774 [5]): 100%

SMILES: O=C(Cc1cccs1)Nc1c(Cl)cccc1Cl
- Activity [1]: inactive

SMILES: O=C(Cc1cccs1)Nc1ccc(Cl)cc1F
- MIC [1]: 100 µg/mL (≈ 371 µM)

SMILES: O=C(Cc1cccs1)Nc1ccc(Br)cc1
- Activity [1]: inactive

SMILES: O=C(Cc1cccs1)Nc1ccc2c(c1)OCO2
- Activity [1]: inactive

SMILES: COc1ccc(OC)c(NC(=O)Cc2cccs2)c1
- Activity [1]: inactive

SMILES: O=C(Cc1cccs1)Nc1cccc(C(F)(F)F)c1
- Activity [1]: inactive

SMILES: O=C(Cc1cccs1)Nc1ccccc1C(F)(F)F
- Activity [1]: inactive

SMILES: NNC(=O)c1ccncc1 [ISONIAZID]
- MIC [1]: 0.2 µg/mL (≈ 1.46 µM)
